From paper PMC8753134 (Research and Practice in Thrombosis and Haemostasis, 2022)
Structures can show the parent of a compound that is named as a salt. Where two headings read alike, the source gives them in different places. No end group written: not given here.

Key:
[1] = type: in vitro ADME, human; conditions: spiked 1 ng/mL, 3 hours after sampling, absence of inhibitor, n = 3
[2] = cited from earlier work
[3] = system: FXIIa and PKa (contact activation-mediated BK formation); assay: Screening of serine protease inhibitors against artificial ex vivo BK formation; type: biochemical, human; conditions: citrate plasma; for BK levels after 4.5 hours: 4.5 hours after sampling, n = 3
In short: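 Fresh blood in citrate, with serine protease inhibitors present singly (e.g., 2 mM AEBSF), then combinations of the most promising; uninhibited plasma as reference. BK was quantified by in-house LC-MS/MS immediately (reference value) and up to 4.5 h after sampling, given as relative abundance. Samples were analysed directly without long-term storage.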

NCCCC[C@H](N)C(=O)N[C@@H](CCCN=C(N)N)C(=O)N1CCC[C@H]1C(=O)N1CCC[C@H]1C(=O)NCC(=O)N[C@@H](Cc1ccccc1)C(=O)N[C@@H](CO)C(=O)N1CCC[C@H]1C(=O)N[C@@H](Cc1ccccc1)C(=O)N[C@@H](CCCN=C(N)N)C(=O)O [KBK, Kallidin]
change of spiked plasma kinin level [1]: −100%
half-life [2]: < 1 min

CC(=O)N[C@@H](CC(C)C)C(=O)N[C@@H](CC(C)C)C(=O)N[C@H](C=O)CCCNC(=N)N [leupeptin, leupeptin hemisulfate]
BK levels after 4.5 hours [3]: BK levels were increased

N=C(N)c1ccc2cc(OC(=O)c3ccc(N=C(N)N)cc3)ccc2c1 [nafamostat, nafamostat mesylate]
BK levels after 4.5 hours [3]: BK levels were increased

RPPGF [BK‐(1‐5), Bradykinin 1–5]
half-life ([2]; inactive metabolite): ≈ 90 minutes

RPPGFSP [BK‐(1‐7), Bradykinin 1–7]
change of spiked plasma kinin level [1]: −65.7%

RPPGFSPFR [BK, Bradykinin]
half-life [2]: < 1 min

hexadimethrine bromide [HDMB]
BK level as % of uninhibited plasma ([3]; tube prespiked with inhibitor, n = 3, LC-MS/MS): 0.4%
